Screening data (PubChem BioAssay)
This is a sample that favours compounds with a hit; in the whole collection about 6.8% have one here.
ALR inh – blocks human ALR sulfhydryl oxidase activity. purified ALR, DTT oxidation, H2O2 HRP-luminol luminescence. inhibition, % (concentration not given with the values). 290,000 tested, 3.8% active;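 active = mean replicate inhibition above about 79%, with every replicate also reaching it, limit read from the data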
Target sequence (P55789 whole entry, looked up): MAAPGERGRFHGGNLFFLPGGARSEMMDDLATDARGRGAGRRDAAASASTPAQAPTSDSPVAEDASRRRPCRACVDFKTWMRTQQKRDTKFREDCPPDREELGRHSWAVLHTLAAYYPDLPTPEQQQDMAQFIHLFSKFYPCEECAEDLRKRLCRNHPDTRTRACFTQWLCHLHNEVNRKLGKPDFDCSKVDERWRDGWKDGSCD
HCV core dimer – HCV core protein dimerization inhibition | inhibition, % at 5 µM | TR-FRET GST/Flag-core106 dimerization, 1536-well | 300,000 tested, 0.33% active;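 active = inhibition above the mean of all tested compounds plus 3 SD, set per screening campaign, cut at about 45% in these data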
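test system = GST/Flag-tagged HCV core106 proteins | probe or stimulus = Eu donor and XL665 acceptor anti-tag antibodies | times = compound-protein-antibody incubation 4 h at 22.5 °C | signal = TR-FRET, excitation 340 nm, emission 617 and 671 nm | measure = percent inhibition of core106 dimerization signal | controls = wells lacking GST-core106 and wells with excess unlabelled core106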
AI-2 QS mod – Vibrio harveyi AI-2 quorum sensing modulation; Vibrio harveyi JMH597 AI-2 luminescence/OD600 ratio, 9 h; hits give low values; strain lacks LuxN and CqsS sensors; 0 = neutral-control median; activity change, % at 7.5 µM; 300,000 tested, 0.4% active; AID 2094; in the data active = activity change below about -75%, passing the limit was not always enough;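 note: luminescence divided by OD600 gain over 9 h not by final OD600 alone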
PHOSPHO1 inh – inhibitors of human PHOSPHO1 phosphatase. Q8TCT1. recombinant PHOSPHO1, absorbance phosphatase assay. inhibition, % at 13.3 µM. 290,000 tested, 1.1% active. AID 1565; in the data active = inhibition above about 60%
Target sequence (Q8TCT1 whole entry, looked up): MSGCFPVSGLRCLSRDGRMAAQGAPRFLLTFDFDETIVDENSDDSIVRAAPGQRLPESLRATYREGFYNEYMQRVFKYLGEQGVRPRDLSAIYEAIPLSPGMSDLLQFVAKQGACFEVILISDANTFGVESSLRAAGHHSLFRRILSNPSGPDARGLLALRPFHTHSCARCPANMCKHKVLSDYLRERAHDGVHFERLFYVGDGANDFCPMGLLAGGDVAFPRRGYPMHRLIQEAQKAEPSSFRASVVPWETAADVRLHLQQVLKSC
HSF-1 act – increases HSF-1 driven luciferase reporter signal; NIH3T3-HGL HSF-1 luciferase reporter, MG132, 8 h; 100% = twice DMSO control signal; activation, % at 9 µM; 300,000 tested, 1.7% active;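 active = mean replicate activation of at least 50% with a set share of replicates each reaching 50%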;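 note: 0% = median of the neutral control wells and 100% = twice that signal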
HSF1 inh – HSF1 inhibition; 300,000 tested, 0.77% active; activity change, negative = inhibition, % at 7.5 µM (by protocol); NIH3T3-HGL HSE-luciferase, MG132-induced, luminescence 8 h; hits give low values;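 active = more than half of replicate wells show activity change below -50%, luminescence cut by over half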;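 note: luciferase reports HSF-1 transcriptional activity via heat shock element; 0% = median of DMSO wells and -100% = zero luminescence signal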
Numbers without * were called inactive.

What do the screens show for `CS(=O)(=O)NN1C(=O)c2ccccc2NC1c1cccs1` (stereo not given)?
ALR inh: 8; HCV core dimer: 0; AI-2 QS mod: 20; PHOSPHO1 inh: -16; HSF-1 act: 7; HSF1 inh: 3

How did COc1cccc(NC(=O)CC(=O)c2ccccc2)c1 do in these assays?
HCV core dimer: 6; AI-2 QS mod: -22; HSF-1 act: 41; HSF1 inh: 18

What do the screens show for `CN1CC(=O)N(CC(=O)Nc2cccc(S(=O)(=O)N3CCOCC3)c2)C1=O`?
ALR inh: 0; HCV core dimer: 0; AI-2 QS mod: 22; PHOSPHO1 inh: 2; HSF-1 act: 31; HSF1 inh: 3

How did O=C(Nc1ccc(Cl)c(Cl)c1)Nc1ccccc1C(=O)O do in these assays?
ALR inh: 98*; HCV core dimer: -1; AI-2 QS mod: 15; PHOSPHO1 inh: 15; HSF-1 act: 68*; HSF1 inh: 27

What do the screens show for `CCN(CC)C(=S)SC1=CCS(=O)(=O)C1`?
ALR inh: 0; HCV core dimer: 1; AI-2 QS mod: 3; PHOSPHO1 inh: -11; HSF-1 act: -7; HSF1 inh: -2

What do the screens show for `COC(=O)C1=C(C(=O)OC)SC2(S1)C(C(=O)OC)=C(C(=O)OC)SC1=C2c2cc(C)ccc2NC1(C)C`?
ALR inh: 2; HCV core dimer: -5; AI-2 QS mod: -2; PHOSPHO1 inh: 98*; HSF-1 act: 1; HSF1 inh: 6

Results for O=C(O)c1cc(OCc2ccccc2)cc(OCc2ccccc2)c1 ?
ALR inh: 2; HCV core dimer: 7; AI-2 QS mod: 7; PHOSPHO1 inh: 42; HSF-1 act: -8; HSF1 inh: -4

Results for COc1ccc(N2CCN(C(=O)Nc3ccccc3C)CC2)cc1 ?
ALR inh: 54; HCV core dimer: -10; AI-2 QS mod: 17; PHOSPHO1 inh: 27; HSF-1 act: 5; HSF1 inh: 3

Results for COc1ccc(OC)c(/C(C)=N/Nc2ccc(C(=O)O)cc2)c1 ?
ALR inh: 99*; HCV core dimer: -12; AI-2 QS mod: 24; PHOSPHO1 inh: -58; HSF-1 act: 6; HSF1 inh: 3

How did Cc1ccc(OCC(=O)Oc2c(C)cccc2C)cc1C do in these assays?
ALR inh: -4; HCV core dimer: -4; AI-2 QS mod: 40; PHOSPHO1 inh: 24; HSF-1 act: 7; HSF1 inh: -3

How did O=C1/C(=C/c2ccc([N+](=O)[O-])cc2)C=C(c2ccccc2)N1c1ccc(O)cc1 do in these assays?
ALR inh: 4; HCV core dimer: 9; AI-2 QS mod: 13; PHOSPHO1 inh: 22; HSF-1 act: 95*; HSF1 inh: 45

How did Cc1ccc2nc(NNC(=O)c3ccc4c(c3)OCCO4)sc2c1 do in these assays?
ALR inh: 61; HCV core dimer: -1; AI-2 QS mod: -58; PHOSPHO1 inh: -16; HSF-1 act: 6; HSF1 inh: 2

How did Cc1ccc2c(c1)c1c(n2CCc2ccc(C)nc2)CCN(C)C1 do in these assays?
ALR inh: 2

What do the screens show for `CCOc1ccccc1Nc1nnc(SCc2nnc(-c3cc(OC)c(OC)c(OC)c3)o2)s1`?
ALR inh: 9; HCV core dimer: 3; AI-2 QS mod: 27; PHOSPHO1 inh: -14; HSF-1 act: -81; HSF1 inh: -74*

How did COc1ccc(C(=O)NNC(=S)NC(=O)c2ccco2)cc1 do in these assays?
ALR inh: 31; HCV core dimer: -7; AI-2 QS mod: -149*; PHOSPHO1 inh: 12; HSF-1 act: 24; HSF1 inh: 5

What do the screens show for `COc1ccc(N=Cc2ccc(-c3ccccc3)o2)cc1`?
HCV core dimer: -1; AI-2 QS mod: 12; PHOSPHO1 inh: 40; HSF-1 act: -1; HSF1 inh: -3

How did CCOc1cc(/C=N/Nc2nc3ccccc3[nH]2)cc(Br)c1OCC(=O)N(C)C do in these assays?
ALR inh: 98*; HCV core dimer: -9; AI-2 QS mod: 55; PHOSPHO1 inh: 20; HSF-1 act: -2; HSF1 inh: -8

How did Cc1cc(-c2ccc(C)c(S(=O)(=O)NCCC(C)N3CCCCCC3)c2)on1 (stereo not given) do in these assays?
ALR inh: -2; HCV core dimer: -6; AI-2 QS mod: 10; PHOSPHO1 inh: 40; HSF-1 act: -73; HSF1 inh: -67*

What do the screens show for `O=C(Cc1ccccc1)NCC(=O)N/N=C/c1ccc(Cl)cc1`?
ALR inh: 2; HCV core dimer: 6; AI-2 QS mod: 1; PHOSPHO1 inh: 28; HSF-1 act: -3; HSF1 inh: 4

How did Cn1c(COc2ccc(Cl)cc2)nnc1SCc1ncc(-c2ccccc2)o1 do in these assays?
ALR inh: -13; HCV core dimer: 7; AI-2 QS mod: 17; PHOSPHO1 inh: 80*; HSF-1 act: -1; HSF1 inh: 8

How did COc1cc(/C=C2/CCc3ccccc3C2=O)cc(OC)c1OC do in these assays?
ALR inh: -26; HCV core dimer: 9; AI-2 QS mod: 12; PHOSPHO1 inh: 7; HSF-1 act: 73*; HSF1 inh: 43

Results for COc1ccc(C(=O)N2CCN(S(=O)(=O)c3cc(Cl)ccc3OC)CC2)cc1 ?
ALR inh: 5; HCV core dimer: 2; AI-2 QS mod: 20; PHOSPHO1 inh: 14; HSF-1 act: -3; HSF1 inh: -1

What do the screens show for `Cc1ccc(NC(=O)Cc2nnc(SCC(=O)c3ccc(Br)cc3)n2C)cc1Cl`?
ALR inh: -14; HCV core dimer: 2; AI-2 QS mod: 27; PHOSPHO1 inh: 78*; HSF-1 act: 14; HSF1 inh: -1

What do the screens show for `Nc1c(C(=O)Nc2ccc(S(=O)(=O)N3CCCC3)cc2)sc2nc3cc4c(cc3cc12)CCC4`?
ALR inh: -1; HCV core dimer: 29; AI-2 QS mod: 3; PHOSPHO1 inh: -2; HSF-1 act: 14; HSF1 inh: 2

How did CCN(CCCNC(=O)C1CCCN(S(=O)(=O)c2cnc[nH]2)C1)c1ccccc1 (stereo not given) do in these assays?
ALR inh: 98*; HCV core dimer: 3; AI-2 QS mod: 16; PHOSPHO1 inh: 26; HSF-1 act: 10; HSF1 inh: 0

Results for COc1ccc(OC)c(C2CC(=O)N3CN(c4ccc(C)c(Cl)c4)CSC3=C2C#N)c1 (stereo not given) ?
ALR inh: 2; HCV core dimer: -10; AI-2 QS mod: 18; PHOSPHO1 inh: 79*; HSF-1 act: 19; HSF1 inh: 2

What do the screens show for `COc1ccc(CN2CC[C@H]3C=CCc4cccc(c43)C2)cc1`?
ALR inh: -31
